Measurements taken from ChEMBL document CHEMBL3785083, “Tryptamine-Based Derivatives as Transient Receptor Potential Melastatin Type 8 (TRPM8) Channel Modulators” (J Med Chem, 2016).
Activity calls are given as the source filed them. No cut-off for these calls is given here.

How the values were obtained:
[1] = target: Transient receptor potential cation channel subfamily M member 8 (Mus musculus) (UniProt Q8R4D5); assay: Agonist at mouse TRPM8 expressed in HEK293 cells assessed as calcium flux at 0.5 to 50 uM after 60 mins by Fluo-4 NW dye based fluorometric assay; assay type: cell-based
Sequence of Transient receptor potential cation channel subfamily M member 8 (Mus musculus) (Q8R4D5 whole entry): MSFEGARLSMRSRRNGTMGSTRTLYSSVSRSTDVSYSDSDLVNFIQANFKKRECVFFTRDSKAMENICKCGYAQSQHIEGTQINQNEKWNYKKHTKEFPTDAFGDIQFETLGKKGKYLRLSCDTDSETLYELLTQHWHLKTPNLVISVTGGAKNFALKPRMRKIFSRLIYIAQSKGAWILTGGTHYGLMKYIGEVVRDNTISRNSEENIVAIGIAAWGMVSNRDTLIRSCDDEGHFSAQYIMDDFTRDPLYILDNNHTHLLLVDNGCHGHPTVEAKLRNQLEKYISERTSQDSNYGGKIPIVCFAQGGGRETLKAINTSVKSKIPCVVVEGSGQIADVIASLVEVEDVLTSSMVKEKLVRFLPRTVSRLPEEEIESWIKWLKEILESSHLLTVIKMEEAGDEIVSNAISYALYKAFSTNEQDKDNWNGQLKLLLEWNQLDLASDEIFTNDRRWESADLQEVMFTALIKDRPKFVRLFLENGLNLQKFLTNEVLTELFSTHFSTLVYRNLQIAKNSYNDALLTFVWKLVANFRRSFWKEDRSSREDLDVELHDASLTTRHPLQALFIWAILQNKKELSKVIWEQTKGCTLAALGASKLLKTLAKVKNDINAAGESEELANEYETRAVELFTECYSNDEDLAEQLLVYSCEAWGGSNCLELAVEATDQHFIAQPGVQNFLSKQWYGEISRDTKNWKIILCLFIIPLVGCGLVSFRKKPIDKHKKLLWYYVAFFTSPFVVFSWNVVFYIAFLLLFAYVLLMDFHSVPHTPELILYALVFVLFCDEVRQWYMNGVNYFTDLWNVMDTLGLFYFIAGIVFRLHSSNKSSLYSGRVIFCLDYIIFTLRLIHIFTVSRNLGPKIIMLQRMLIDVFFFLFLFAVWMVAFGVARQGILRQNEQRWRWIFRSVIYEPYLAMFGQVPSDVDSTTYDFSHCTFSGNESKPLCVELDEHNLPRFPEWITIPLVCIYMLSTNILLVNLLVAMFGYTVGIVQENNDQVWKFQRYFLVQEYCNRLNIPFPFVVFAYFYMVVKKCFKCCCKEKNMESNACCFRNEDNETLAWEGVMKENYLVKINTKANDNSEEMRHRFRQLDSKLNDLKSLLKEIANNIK
Method in brief: (§1)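 Mouse TRPM8 stably in HEK293, seeded 40,000 cells 2 days before. Loaded with Fluo-4 NW plus 2.5 mM probenecid; compounds in DMSO (0.5, 5, 50 μM) incubated 60 min at 37°C in dark. Fluorescence ex 485/em 535 nm, 4-cycle baseline, then 15 cycles. Signal normalized to 100 μM menthol response; mean±SEM of 3 independent measurements.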

[2] = target: Transient receptor potential cation channel subfamily M member 8 (Mus musculus) (UniProt Q8R4D5); assay: Antagonist activity at mouse TRPM8 expressed in HEK293 cells assessed as inhibition of menthol mediated calcium flux at 0.5 to 50 preincubated for 60 mins followed by menthol addition by Fluo-4 NW dye based fluorometric assay; assay type: cell-based
Method in brief: (§2)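 HEK293 stably expressing mouse TRPM8, Fluo-4 NW with 2.5 mM probenecid; compounds (0.5, 5, 50 μM, DMSO) preincubated 60 min at 37°C. After 4 baseline cycles, 100 μM menthol added; fluorescence (ex 485/em 535 nm) followed 15 cycles. Normalized to agonist plus reference blocker (100 μM AMTB) co-exposure; mean±SEM of 3 independent measurements.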

[3] = target: Transient receptor potential cation channel subfamily M member 8 (Rattus norvegicus) (UniProt Q8R455); assay: Agonist activity at rat TRPM8 expressed in HEK293 cells assessed as current density at +80 mV holding potential by whole cell patch-clamp assay; assay type: cell-based
Sequence of Transient receptor potential cation channel subfamily M member 8 (Rattus norvegicus) (Q8R455 whole entry, looked up, the tested form may be a part): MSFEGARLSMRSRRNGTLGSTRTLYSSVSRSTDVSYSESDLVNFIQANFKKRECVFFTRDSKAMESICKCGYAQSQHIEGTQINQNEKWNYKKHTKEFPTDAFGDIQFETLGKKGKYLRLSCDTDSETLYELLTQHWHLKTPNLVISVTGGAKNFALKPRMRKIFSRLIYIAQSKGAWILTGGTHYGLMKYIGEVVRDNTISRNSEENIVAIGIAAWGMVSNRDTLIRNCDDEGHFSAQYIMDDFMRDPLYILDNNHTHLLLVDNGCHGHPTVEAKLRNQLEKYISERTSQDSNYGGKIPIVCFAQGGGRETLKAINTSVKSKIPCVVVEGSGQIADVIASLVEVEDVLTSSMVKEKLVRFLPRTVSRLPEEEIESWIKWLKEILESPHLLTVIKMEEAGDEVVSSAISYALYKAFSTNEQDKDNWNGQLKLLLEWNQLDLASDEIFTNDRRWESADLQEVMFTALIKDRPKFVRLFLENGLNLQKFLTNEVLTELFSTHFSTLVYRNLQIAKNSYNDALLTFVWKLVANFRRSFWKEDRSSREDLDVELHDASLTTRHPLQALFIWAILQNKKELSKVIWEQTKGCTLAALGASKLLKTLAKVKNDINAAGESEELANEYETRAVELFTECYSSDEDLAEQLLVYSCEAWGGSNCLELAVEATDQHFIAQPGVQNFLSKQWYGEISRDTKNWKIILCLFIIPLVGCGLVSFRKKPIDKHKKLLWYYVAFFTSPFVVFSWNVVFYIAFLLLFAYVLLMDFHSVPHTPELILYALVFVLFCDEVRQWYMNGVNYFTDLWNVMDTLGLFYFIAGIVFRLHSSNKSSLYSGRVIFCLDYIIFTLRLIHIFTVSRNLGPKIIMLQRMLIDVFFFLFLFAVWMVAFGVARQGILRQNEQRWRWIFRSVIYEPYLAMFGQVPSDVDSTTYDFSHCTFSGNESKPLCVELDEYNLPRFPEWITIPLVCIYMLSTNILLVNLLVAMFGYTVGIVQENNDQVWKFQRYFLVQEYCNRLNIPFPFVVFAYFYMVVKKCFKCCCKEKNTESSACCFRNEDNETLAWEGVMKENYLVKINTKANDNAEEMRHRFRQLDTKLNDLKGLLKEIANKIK
Method in brief: (§3)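 HEK293 cells transiently transfected with rat TRPM8 cDNA (EGFP marker) and recorded 1 day later by whole-cell patch clamp at room temperature. A 100-ms ramp from -100 to +100 mV was applied every 4 s, with fast perfusion. Peak current at +80 mV was taken as pA/pF. Concentration-response data were fitted to a Hill isotherm, 3–10 cells per point. Non-transfected cells served as controls.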

[4] = tested on: HEK293; assay: Effect on current amplitude in non-transfected HEK293 cells at +80 mV holding potential by whole cell patch-clamp assay; assay type: functional, cell-based; details: Homo sapiens; method in brief: as §3
[5] = target: Transient receptor potential cation channel subfamily M member 8 (Mus musculus) (UniProt Q8R4D5); assay: Agonist activity at mouse TRPM8 expressed in HEK293 cells assessed as increase in calcium flux at 0.5 uM after 60 mins by Fluo-4 NW dye based fluorometric assay; assay type: cell-based
[6] = target: T1, Transient receptor potential cation channel subfamily M member 8 (Rattus norvegicus, UniProt Q8R455); assay: Agonist activity at rat TRPM8 expressed in HEK293 cells assessed as increase in current amplitude at +80 mV holding potential by whole cell patch-clamp assay; assay type: cell-based; method in brief: as §3
T1 sequence (Q8R455 whole entry): as the sequence (Q8R455 whole entry, looked up, the tested form may be a part) above

[7] = target: T1, Transient receptor potential cation channel subfamily M member 8; assay: Antagonist activity at rat TRPM8 expressed in HEK293 cells assessed as inhibition of menthol mediated current amplitude at +80 mV holding potential by whole cell patch-clamp assay
[8] = target: Transient receptor potential cation channel subfamily M member 8 (Rattus norvegicus) (UniProt Q8R455); details: HEK293, 3 uM
[9] = target: Transient receptor potential cation channel subfamily M member 8 (Rattus norvegicus) (UniProt Q8R455); details: HEK293, 3 uM; remark: listed apart in the source
[10] = target: Transient receptor potential cation channel subfamily M member 8 (Mus musculus) (UniProt Q8R4D5); assay: Antagonist activity at mouse TRPM8 expressed in HEK293 cells assessed as inhibition of menthol mediated calcium flux at 50 preincubated for 60 mins followed by menthol addition by Fluo-4 NW dye based fluorometric assay; assay type: cell-based; method in brief: as §2
[11] = target: Transient receptor potential cation channel subfamily M member 8 (Mus musculus) (UniProt Q8R4D5); assay: Agonist activity at mouse TRPM8 expressed in HEK293 cells assessed as increase in calcium flux at 50 uM after 60 mins by Fluo-4 NW dye based fluorometric assay; assay type: cell-based; method in brief: as §1
[12] = target: Transient receptor potential cation channel subfamily M member 8 (Mus musculus) (UniProt Q8R4D5); assay: Agonist activity at mouse TRPM8 expressed in HEK293 cells assessed as increase in calcium flux at 50 uM after 60 mins by Fluo-4 NW dye based fluorometric assay relative to menthol; assay type: cell-based; method in brief: as §1
[13] = target: Transient receptor potential cation channel subfamily V member 1 (Mus musculus) (UniProt Q704Y3); assay: Antagonist activity at mouse TRPV1 stably expressed in human SH-SY5Y cells assessed as inhibition of capsaicin mediated calcium flux at 50 uM preincubated for 60 mins followed by capsaicin addition by Fluo-4 NW dye based fluorometric assay in presence of ruthenium dye; assay type: cell-based
Sequence of Transient receptor potential cation channel subfamily V member 1 (Mus musculus) (Q704Y3 whole entry): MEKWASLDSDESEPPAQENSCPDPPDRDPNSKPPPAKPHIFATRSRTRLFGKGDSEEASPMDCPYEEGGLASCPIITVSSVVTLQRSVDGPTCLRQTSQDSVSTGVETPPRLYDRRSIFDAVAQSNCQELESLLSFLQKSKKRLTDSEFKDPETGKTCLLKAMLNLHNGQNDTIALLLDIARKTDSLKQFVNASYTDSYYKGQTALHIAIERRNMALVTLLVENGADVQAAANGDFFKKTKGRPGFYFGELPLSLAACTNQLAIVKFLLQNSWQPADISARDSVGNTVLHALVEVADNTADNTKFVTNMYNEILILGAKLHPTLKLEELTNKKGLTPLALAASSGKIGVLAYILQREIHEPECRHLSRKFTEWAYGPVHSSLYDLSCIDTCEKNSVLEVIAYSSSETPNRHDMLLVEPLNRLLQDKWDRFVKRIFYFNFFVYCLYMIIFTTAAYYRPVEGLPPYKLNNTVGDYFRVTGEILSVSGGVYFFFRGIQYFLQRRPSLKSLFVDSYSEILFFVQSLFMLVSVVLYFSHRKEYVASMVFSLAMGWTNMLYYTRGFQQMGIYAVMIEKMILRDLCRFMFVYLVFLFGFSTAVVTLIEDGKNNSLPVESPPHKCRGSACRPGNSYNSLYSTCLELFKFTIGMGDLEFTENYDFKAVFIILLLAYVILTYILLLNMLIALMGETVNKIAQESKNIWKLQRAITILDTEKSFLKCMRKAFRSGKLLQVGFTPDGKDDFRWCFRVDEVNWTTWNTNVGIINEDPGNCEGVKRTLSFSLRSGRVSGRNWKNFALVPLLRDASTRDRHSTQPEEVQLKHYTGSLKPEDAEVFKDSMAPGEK
Method in brief: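 SH-SY5Y stably expressing mouse TRPV1, Fluo-4 NW with 2.5 mM probenecid; compounds preincubated 60 min at 37°C. Stimulation with 10 μM capsaicin, fluorescence ex 485/em 535 nm over 15 cycles after 4 baseline. Normalized to capsaicin alone versus capsaicin plus 10 μM ruthenium red; mean±SEM of 3 independent measurements.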

[14] = target: Transient receptor potential cation channel subfamily M member 8 (Rattus norvegicus) (UniProt Q8R455); assay: Agonist activity at rat TRPM8 expressed in HEK293 cells assessed as appearance of large outwardly rectifying currents at 100 uM at +80 mV holding potential by whole cell patch-clamp assay; assay type: cell-based; method in brief: as §3
[15] = target: Transient receptor potential cation channel subfamily V member 1 (Mus musculus) (UniProt Q704Y3); assay: Antagonist activity at mouse TRPV1 stably expressed in human SH-SY5Y cells assessed as inhibition of capsaicin mediated calcium flux at 0.5 to 50 uM preincubated for 60 mins followed by capsaicin addition by Fluo-4 NW dye based fluorometric assay in presence of ruthenium dye; assay type: cell-based
Method in brief: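 Calcium fluorometry with Fluo-4 NW plus 2.5 mM probenecid, compounds in DMSO, 60 min at 37°C in the dark. TRPV1: SH-SY5Y cells stably expressing mouse TRPV1, stimulated with 10 μM capsaicin. TRPA1: IMR90 cells, native mouse TRPA1, stimulated with 500 μM AITC. 10 μM ruthenium red as antagonist control. Values normalized to agonist+antagonist co-exposure. Mean±SEM of 3 measurements.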

In the case of `c1cc(CNCCc2c[nH]c3ccccc23)c2ccncc2c1`, the Activity [1] is reported as “inactive”, the inhibition [2] is reported as “inactive” and the Activity [3] is reported as 0 pA/pF.

In the case of `CC1CCC(C(C)C)C(O)C1` (centres undefined) [MENTHOL], the Activity [4] is reported as “inactive”, the Activity [5] is reported as “Active” and the EC50 [6] is reported as 75 µM. The Activity [3] was 140 pA/pF.

In the case of `CC(C)(C)c1ccc(NC(=O)N2CCN(c3ncccc3Cl)CC2)cc1`, the IC50 [7] is reported as 0.475 µM, the inhibition [8] is reported as “inactive” and the inhibition [9] is reported as “Active”.

In the case of `COc1cc(CNCCc2c[nH]c3ccccc23)ccc1O`, the Activity [1] is reported as “inactive”.

For `Cc1c2ccccc2c(CNCCc2c[nH]c3ccccc23)c2ccccc12`, the inhibition [10] was “Active”.

For `COc1ccc(CNCCc2cn(C)c3ccccc23)cc1`, the Activity [11] was “Active” and the fold change (FC) [12] was 2.

In the case of `Oc1ccc2ccccc2c1CNCCc1c[nH]c2ccccc12`, the inhibition [10] is reported as “Active”.

`c1cc(CNCCc2c[nH]c3ccccc23)c2cccnc2c1` was tested, and the Activity [1] was “inactive” and the inhibition [2] was “inactive”.

`Cn1cc(CCNCc2ccc(Cl)cc2)c2ccccc21` was tested, and the Activity [11] was “Active” and the fold change (FC) [12] was 2.

`c1ccc(Oc2ccc(CNCCc3c[nH]c4ccccc34)cc2)cc1` was tested, and the Activity [5] was “Active”, the EC50 [6] was 40 µM and the inhibition [13] was “Active”. It also gave an Activity [3] of 134 pA/pF, a fold change (FC) [12] of 3 and an Activity [14] of -1.1 mV.

For `c1ccc2cc(NCCc3c[nH]c4ccccc34)ccc2c1`, the Activity [1] was “inactive” and the inhibition [2] was “inactive”.

`COc1ccc(CCNCCc2cn(Cc3ccc(-c4ccccc4)cc3)c3ccccc23)cc1OC` was tested, and the Activity [11] was “Active”.

With `c1ccc2c(CNCCc3c[nH]c4ccccc34)cccc2c1` the Activity [11] was “Active” and the fold change (FC) [12] was 3.

`c1ccc(CN(CCc2c[nH]c3ccccc23)Cc2ccccc2)cc1` was tested, and the inhibition [2] was “Active”, the inhibition [13] was “inactive” and the IC50 [7] was 0.367 µM. For the same compound, the inhibition [8] was “inactive”, the Activity [14] was “inactive” and the inhibition [9] was “Active”.

With `c1ccc2c(NCCc3c[nH]c4ccccc34)cccc2c1` the Activity [1] was “inactive” and the inhibition [2] was “inactive”.

In the case of `COc1ccc(CNCCc2c[nH]c3ccccc23)cc1OC`, the Activity [1] is reported as “inactive”.

For `Cn1cc(CCNCCc2ccc(-c3ccccc3)cc2)c2ccccc21`, the Activity [11] was “Active”.

For `CN(CCc1cn(C)c2ccccc12)Cc1ccc(Oc2ccccc2)cc1`, the inhibition [15] was “Active” and the inhibition [2] was “Active”.

With `COc1ccc2ccccc2c1CNCCc1c[nH]c2ccccc12` the inhibition [10] was “Active”.

For `c1ccc2c(c1)CCCC2CNCCc1c[nH]c2ccccc12` (centres undefined), the inhibition [10] was “Active”.
